This is an account of results in ChEMBL document CHEMBL3112469, “Substituted 2-phenylimidazopyridines: a new class of drug leads for human African trypanosomiasis” (J Med Chem, 2014).

Values after ≈ are worked out from the molar mass of the structure shown. Active and inactive are the calls of the source. The rule behind the calls is not given here.

Data set [1] in a line: (§1) Cmax in mouse plasma at 50 mg/kg, po LC-MS analysis. The format is ADME, organism-based. On the set-up: dose 50 mg/kg, route oral. To be noted: plasma. In outline: (§2)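 Mice, groups of three, were given 50 mg/kg by oral gavage in 0.2 mL vehicle (7% Tween 80, 3% ethanol, 5% DMSO, 0.9% saline). Blood was sampled at 30, 60, 120, 180, 240 and 360 min. Plasma was separated and extracted with acetonitrile, and compound was quantified by LC-MS/MS.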

Data set [2] concerns Rattus norvegicus. Description: Apparent volume of distribution at steady state in Sprague-Dawley rat at 20 mg/kg, po and 5 mg/kg, iv by LC-MS analysis. The format is ADME, organism-based. The following applies: in vivo. In outline: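 Jugular-cannulated Sprague-Dawley rats, two per route. Oral gavage 20 mg/kg or iv 5 mg/kg infused over 0–3 min, each in 1 mL of 7% Tween 80/3% EtOH/5% DMSO/saline. Jugular blood sampled from 5 to 1440 min. Plasma extracted with acetonitrile and analysed by LC-MS/MS.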

Data set [3] concerns Nucleic Acid. Description: Ratio of drug level in brain to plasma in mouse at 5 mg/kg, ip after 60 mins. To be noted: 1 h. The format is ADME, organism-based. On the set-up: dose 5 mg/kg, route intraperitoneal. The method, boiled down: (§3)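 Mice, groups of three, received 5 mg/kg ip in 0.4 mL vehicle (7% Tween 80, 3% ethanol, 5% DMSO, 0.9% saline) and were sacrificed at set times. Brains were weighed, frozen and homogenized in acetonitrile; plasma came from heparinized capillary blood. Both were measured by LC-MS/MS. Brain concentration used 1 g = 1 mL and was corrected for 2.5% vasculature volume.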

Data set [4] is described as follows: (§4) Tmax in mouse plasma at 50 mg/kg, po by LC-MS analysis. The format is ADME, organism-based. On the set-up: dose 50 mg/kg, route oral. The following applies: plasma. In outline: as §2
In data set [5] the test system is Trypanosoma brucei brucei. Description: Antiparasitic activity against Trypanosoma brucei brucei BF427 assessed as growth inhibition by Alamar Blue assay. The format is functional, organism-based. In outline:
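Bloodstream-form T. brucei brucei BF427 grown with serial compound dilutions, each tested in triplicate. Growth quantified with AlamarBlue. Pentamidine isothionate included in every assay as positive control.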
On the technique in general: The colour change of resazurin is a common sign of viable cells or microbes.

Data set [6] is described as follows: Apparent permeability across MDCK2 cells expressing human MDR1. The format is ADME, cell-based, Canis lupus familiaris. The following applies: dog, mdck-ii. The method, boiled down:
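MDCKII cells transfected with human MDR1 (P-gp) grown as monolayers; permeability (Papp) measured in triplicate with and without the MDR1 inhibitor GF-120918.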

The subject of data set [7] is Rattus norvegicus. The data set can be described thus: Oral bioavailability in Sprague-Dawley rat at 21.3 mg/kg by LC-MS analysis. The format is ADME, organism-based. To be noted: in vivo.
The test system of data set [8] is Trypanosoma brucei rhodesiense. The data set can be described thus: Antitrypanosomal activity against Trypanosoma brucei rhodesiense ST1B900 infected in Swiss Webster mouse assessed as cure from infection at 1 mg/kg, po bid administered 48 hrs postinfection for 5 days measured on day 4 to 13. Also on record: dose 1 mg/kg. The format is functional, organism-based.

The nature of data set [9]: (§5) AUC in mouse plasma at 50 mg/kg, po by LC-MS analysis. The format is ADME, organism-based. Also on record: dose 50 mg/kg, route oral. To be noted: plasma. In outline:
as §2

In data set [10] the test system is Trypanosoma brucei rhodesiense. The data set can be described thus: Antitrypanosomal activity against Trypanosoma brucei rhodesiense ST1B900 infected in Swiss Webster mouse assessed as cure from infection at 5 to 50 mg/kg, po bid administered 48 hrs postinfection for 5 days measured on day 60. The format is functional, organism-based.
Data set [11] concerns Trypanosoma brucei rhodesiense. Description: Antitrypanosomal activity against Trypanosoma brucei rhodesiense ST1B900 infected in Swiss Webster mouse assessed as cure from infection at 50 mg/kg, po qd administered 48 hrs postinfection for 5 days measured on day 60. The format is functional, organism-based. Also on record: dose 50 mg/kg.
Data set [12] relates to HepG2. Description: Cytotoxicity against human HepG2 cells after 48 hrs by Alamar Blue assay. The format is cell-based. The following applies: hepg2, 48 h.
In data set [13] the test system is L6. Description: Cytotoxicity against rat L6 cells after 48 hrs by Alamar Blue assay. The format is cell-based. To be noted: l6, 48 h.
The nature of data set [14]: Cytotoxicity against human CRL8155 cells after 48 hrs by Alamar Blue assay. The format is cell-based. The following applies: crl8155, 48 h.
The subject of data set [15] is Trypanosoma brucei rhodesiense. Description: Antiparasitic activity against Trypanosoma brucei rhodesiense. The format is functional, organism-based.
Data set [16] concerns Mus musculus. Described as §1. On the set-up: dose 50 mg/kg, route oral. The format is ADME, organism-based. To be noted: in vivo. The method, boiled down: as §2
For data set [17], the system named is Mus musculus. The data set is described as §4. On the set-up: dose 50 mg/kg, route oral. To be noted: in vivo. The format is ADME, organism-based. The method, boiled down:
as §2

Data set [18] can be described thus: Aqueous solubility of the compound at pH 7.4 after 5 to 10 mins by HPLC analysis. The following applies: buffer. The format is physicochemical.
Data set [19] concerns Nucleic Acid. Description: Ratio of drug level in brain to plasma in mouse at 5 mg/kg, ip after 15 mins. The format is ADME, organism-based. On the set-up: dose 5 mg/kg, route intraperitoneal. The following applies: 0.25 h. The method, boiled down: as §3
In data set [20] the test system is Liver microsome. The data set can be described thus: Half life in human liver microsomes by LC-MS analysis. The format is ADME. The method, boiled down:
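Compounds incubated with mouse or human liver microsomes. Samples removed at time points and analysed by LC-MS/MS. Dextromethorphan and testosterone used as reference drugs to standardize each assay.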

Data set [21] relates to Mus musculus. The data set is described as §5. The following applies: in vivo. On the set-up: dose 50 mg/kg, route oral. The format is ADME, organism-based. In outline:
as §2

A short description of data set [22]: Aqueous solubility of the compound at pH 2 after 5 to 10 mins by HPLC analysis. The format is physicochemical. The following applies: buffer.
A short description of data set [23]: Clearance in mouse plasma at 50 mg/kg, po by LC-MS analysis. The format is ADME, organism-based. On the set-up: dose 50 mg/kg, route oral. In outline: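 Mice, three per compound, given 50 mg/kg by oral gavage in 0.2 mL of 7% Tween 80/3% ethanol/5% DMSO/0.9% saline. Plasma extracted with acetonitrile and quantified by LC-MS/MS.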
The test system of data set [24] is Mus musculus. The data set can be described thus: Elimination half life in mouse plasma at 50 mg/kg, po by LC-MS analysis. The format is ADME, organism-based. Also on record: dose 50 mg/kg, route oral. To be noted: in vivo. In outline:
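Mice dosed by oral gavage at 50 mg/kg in 0.2 mL vehicle (7% Tween 80, 3% ethanol, 5% DMSO, 0.9% saline), groups of three. Plasma separated and extracted with acetonitrile, and compound quantified by LC-MS/MS.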

What is called Cmax is the highest concentration seen after dosing. For orientation: Tmax means the time from dosing to the highest level. For orientation: EC50 means the concentration at which the effect is half-maximal. Broadly, the Papp is the rate of passage across a membrane or cell layer, normalised by area and donor concentration. A word on the AUC: it is concentration integrated over time. A higher AUC goes with more exposure. `O=C(Nc1ccc(F)c(-c2nc3cc(-c4ccccc4)cnc3[nH]2)c1)N1CCCC1`: the concentration in data set [1] peaked (Cmax) at 4300 nM. The “Vdss(app)” value in data set [2] was 2.4 L/kg. Further, the BPR in data set [3] is 0.5. Besides, the time to peak (Tmax) in [4] was 30 min. The EC50 in data set [5] came out at 0.002 µM. In addition, the Papp in data set [6] stood at 40.1 ×10⁻⁶ cm/s. The compound further had a F in data set [7] of 35%. In data set [8], the outcome was inactive. In data set [9], this compound showed an area under the curve (AUC) of 18.8 µM·h. The outcome in data set [10] and in data set [11] was Active.

What is called CC50 is the concentration that lowers cell viability or growth by half. Consider `O=C(Nc1ccc(F)c(-c2nc3cc(Cl)cnc3[nH]2)c1)c1ccco1`, for which the figures for the CC50 in [12], in data set [13] and in data set [14] were greater than 50 µM, greater than 50 µM and 1.7 µM, respectively. Moreover, the EC50 in [5] was determined as 0.07 µM.

In turn, `O=C(Nc1ccc(Cl)c(-c2nc3ncccc3o2)c1)C(F)(F)F` yielded a concentration giving a half-maximal response (EC50) in [15] greater than 50 µM.

On to `O=C(Nc1ccc(F)c(-c2nc3cc(Cl)cnc3[nH]2)c1)N1CCCC1`, for which the CC50 in [12] is greater than 50 µM; in data set [13], 15 µM; in [14] it was greater than 50 µM. Further, the half-maximal effective concentration (EC50) in [5] stood at 0.05 µM.

What is called solubility is how much of the substance goes into solution per volume. A lower solubility goes with little dissolved substance. By CL/F is commonly meant the apparent clearance, not corrected for the fraction that reaches the circulation. As to `O=C(Nc1ccc(Cl)c(-c2nc3ncccc3o2)c1)c1ccco1`, the CC50 in [12], in [13] and in [14] was greater than 50 µM each time. The Cmax in data set [16] was 60 nM. In addition, the BPR is recorded as 0.38 in data set [3] and 0.54 in data set [19]. In addition, the Tmax in [17] amounted to 30 min. Also, the EC50 in data set [5] came to 0.22 µM. The Papp in data set [6] came to 41.7 ×10⁻⁶ cm/s. The solubility in [18] worked out at 20 µM (≈ 6.79 µg/mL); in [22], 22 µM (≈ 7.47 µg/mL). The compound further returned a t1/2 in data set [20] of 6.4 min. The compound also gave an AUC in data set [21] of 187 µM·min. The same compound yielded a CL/F in [23] of 98 mL/min/kg. The “beta t1/2” value in [24] is 53 min.

Take `O=C(Nc1ccc(F)c(-c2nc3cc(-c4cccnc4)cnc3[nH]2)c1)N1CCCC1`: the CC50 was greater than 50 µM in data set [12] and 14 µM in data set [14]. In addition, the EC50 in [5] amounted to 0.005 µM.

As for `COc1ccc(-c2cnc3[nH]c(-c4cc(NC(=O)N5CCCC5)ccc4F)nc3c2)cn1`, the CC50 in data set [12] and in [14] was greater than 50 µM in each case. Moreover, the EC50 in data set [5] stood at 0.005 µM.

Consider `COc1ncc(-c2cnc3[nH]c(-c4cc(NC(=O)N5CCCC5)ccc4F)nc3c2)cn1`, for which the CC50 in data set [12] turned out to be 9.8 µM; in data set [14] it was 3.9 µM. Also, in data set [5], the EC50 was determined as 0.06 µM.

`O=C(c1ccco1)N(C(=O)c1ccco1)c1ccc(F)c(-c2nc3ncccc3o2)c1`: the CC50 in data set [12], in data set [13] and in data set [14] was greater than 50 µM each time. Besides, the EC50 in [5] amounted to 0.12 µM.

As for `O=C(Nc1ccc(F)c(-c2nc3cc(-c4cccc(Cl)c4)cnc3[nH]2)c1)N1CCCC1`, the CC50 in data set [12] was greater than 50 µM; in data set [14], 2.8 µM. Further, in data set [5], the EC50 came to 0.002 µM.

Turning to `O=C(Nc1ccc(F)c(-c2nc3ncc(-c4ccc(F)cc4)cc3o2)c1)c1ccco1`, the CC50 was 32 µM in [12] and greater than 50 µM in [14]. The EC50 in data set [5] worked out at 0.05 µM; in data set [15], 0.1 µM.

Regarding `O=C(Nc1ccc(F)c(-c2nc3cc(-c4cncc(N5CCCC5)c4)cnc3[nH]2)c1)N1CCCC1`, the figures for the CC50 in data set [12] and in data set [14] were greater than 50 µM and 8 µM, respectively. In addition, the EC50 in [5] amounted to 0.02 µM.

In the case of `O=C(Nc1ccc(F)c(-c2nc3cc(-c4cccc(OC(F)(F)F)c4)cnc3[nH]2)c1)N1CCCC1`, the figures for the CC50 in [12] and in data set [14] were greater than 50 µM and 11 µM, respectively. In addition, in data set [5], the EC50 was determined as 0.03 µM.

With `COc1ccccc1-c1cnc2[nH]c(-c3cc(NC(=O)N4CCCC4)ccc3F)nc2c1`, the CC50 in data set [12] was greater than 50 µM; in [14], 13 µM. Further, in [5], the EC50 worked out at 0.005 µM.

Consider `O=C(Nc1ccc(F)c(-c2nc3ncc(-c4ccccc4)cc3o2)c1)c1ccco1`, for which the EC50 in data set [5] turned out to be 0.04 µM; in data set [15] it was 0.08 µM. It took 7 µM to reach half-maximal cytotoxicity in data set [13] (CC50).

Take `O=C(Nc1ccc(F)c(-c2nc3cc(-c4ccoc4)cnc3[nH]2)c1)N1CCCC1`: the values for the CC50 in data set [12] and in [14] were greater than 50 µM and 25 µM, respectively. The EC50 in data set [5] was 0.004 µM.
